From ChEMBL document CHEMBL1144952 (J Med Chem, 2003) come the findings set out here.

Experiment [1] addresses T1, Cannabinoid receptor 2 (Homo sapiens, UniProt P34972). Nature of the experiment: Percent Inhibition of binding at […] against human cannabinoid receptor 2 in chinese hamster ovary cells by using a radioligand WIN-55212-2 mesylate[57-3H]. It is filed as cell-based. The conditions noted are these: CHO.
Experiment [2] has as its target T1, Cannabinoid receptor 2. Description: Binding affinity against human cannabinoid receptor 2 in chinese hamster ovary cells using WIN-55212-2 mesylate[57-3H]. The experiment is classed as cell-based, CHO.
The test system of experiment [3] is Mus musculus. Nature of the experiment: Percentage reduction of serum TNF-alpha when dose of 50 mg/kg was administered orally in mice. The experiment is classed as functional. The conditions noted are these: route oral. A digest of the protocol:
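Female BALB/c mice, 6–8 weeks old, given compound by gavage in 50% propylene glycol/water 10 min before iv LPS (0.1 mL of 10 μg/mL in PBS). Serum TNF-α was measured by ELISA 60 min after LPS; 8 mice per group, mean ± SD.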

Experiment [4] is described as follows: In vitro inhibitory concentration of compound against TNF-alpha release in human peripheral blood mononuclear cells was determined. The experiment is classed as functional. In a few lines:
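PBMCs isolated by ficoll from healthy donor blood and plated at 1 × 10^6 cells/mL in RPMI with 10% FBS. Compounds were added for 30 min before stimulation with LPS (25 ng/mL final). After 6 h at 37 °C, supernatant TNF-α was measured by ELISA.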

Experiment [5] concerns Mus musculus. Description: Effective dose of compound against inhibition of LPS stimulated TNF-alpha release when administered intravenously in mice. The experiment is classed as functional. To be noted: iv. In a few lines:
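Female BALB/c mice, 6–8 weeks old. Compound in 10% propylene glycol/PBS was co-injected iv with LPS (E. coli O111:B4, 10 μg/mL in the dosing solution, 0.1 mL per mouse). Serum was taken 60 min later and TNF-α measured by ELISA; 8 mice per group, mean ± SD.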

Another experiment has as its target Cannabinoid receptor 1 (Homo sapiens, UniProt P21554). Nature of the experiment: Binding affinity of compound against human cannabinoid receptor 1 in chinese hamster ovary cells by using radioligand CP-55940. The experiment is classed as cell-based, CHO. A digest of the protocol:
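CHO-K1 membranes expressing human CB1; CP55,940 used as radiolabelled tracer (routinely 10 nM). Bound label collected by filtration and measured by scintillation counting.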

Experiment [6] concerns the target T1, Cannabinoid receptor 2. Description: Percent Inhibition of binding at 100 nM against human cannabinoid receptor 2 in chinese hamster ovary cells by using a radioligand WIN-55212-2 mesylate[57-3H]. The experiment is classed as cell-based. The conditions noted are these: CHO.

T1 sequence (P34972 whole entry): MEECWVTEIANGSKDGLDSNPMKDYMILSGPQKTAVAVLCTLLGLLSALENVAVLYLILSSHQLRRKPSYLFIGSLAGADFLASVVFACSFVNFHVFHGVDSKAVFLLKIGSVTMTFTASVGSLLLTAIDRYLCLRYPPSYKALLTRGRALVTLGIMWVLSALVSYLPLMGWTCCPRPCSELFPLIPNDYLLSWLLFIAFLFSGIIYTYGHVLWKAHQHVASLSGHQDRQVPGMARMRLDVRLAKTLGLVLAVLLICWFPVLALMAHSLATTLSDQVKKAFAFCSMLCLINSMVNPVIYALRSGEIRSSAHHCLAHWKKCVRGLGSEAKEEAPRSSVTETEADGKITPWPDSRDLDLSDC
Cannabinoid receptor 1, sequence (P21554 whole entry): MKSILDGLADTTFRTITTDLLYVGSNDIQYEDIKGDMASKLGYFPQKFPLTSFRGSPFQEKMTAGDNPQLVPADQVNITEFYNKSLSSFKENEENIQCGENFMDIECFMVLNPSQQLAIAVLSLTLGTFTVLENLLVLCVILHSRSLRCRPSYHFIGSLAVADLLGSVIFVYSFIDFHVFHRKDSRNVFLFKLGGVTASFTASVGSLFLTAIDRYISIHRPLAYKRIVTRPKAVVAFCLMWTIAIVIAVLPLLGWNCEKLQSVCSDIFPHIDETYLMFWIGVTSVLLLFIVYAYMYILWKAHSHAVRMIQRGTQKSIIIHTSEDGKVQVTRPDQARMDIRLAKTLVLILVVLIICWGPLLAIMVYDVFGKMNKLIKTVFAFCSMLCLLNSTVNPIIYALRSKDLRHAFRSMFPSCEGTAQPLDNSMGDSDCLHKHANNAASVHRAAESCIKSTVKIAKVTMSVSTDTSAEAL

`COc1cccc2c3c(=O)n(C(c4ccccc4)c4ccccn4)ccc3n(CCN3CCOCC3)c12` (configuration not stated): the inhibition – broadly, the share of the control response that was lost under treatment – at Cannabinoid receptor 2 [1] worked out at 13%.
With `COc1cccc2c3c(=O)n([C@@H]4C(C)(C)[C@@H]5CC[C@@]4(C)C5)ccc3n(CCN3CCOCC3)c12`, the Ki (commonly a dissociation constant, usually derived from enzyme kinetics or from competition with a known ligand) is 1 nM at Cannabinoid receptor 2 [2] and 16 nM at Cannabinoid receptor 1. The same molecule displayed a Reduction in the experiment with Mus musculus [3] of 61%. In experiment [4], inhibition was half-maximal at 8 µM (IC50). In the experiment on Mus musculus [5], the ED50 (as a rule, the dose at which the effect has come halfway, by size or by number of responders) was determined as 2 mg/kg.
Regarding `COc1ccccc1CNC(=O)c1nn(CCN2CCOCC2)c2c(OC)cccc12`, on Cannabinoid receptor 2 [2], the Ki came out at 77 nM. Further, half-maximal inhibition in experiment [4] (IC50) was put at 43 µM.
Regarding `COc1ccccc1Cn1ccc2c(c1=O)c1cccc(OC)c1n2CCN1CCOCC1`, the Ki was determined as 67 nM on Cannabinoid receptor 2 [2] and 3700 nM on Cannabinoid receptor 1. For the same molecule, 7 µM corresponded to half-maximal inhibition in experiment [4] (IC50).
For `COc1cccc2c(C(=O)NC3C(C)(C)[C@@H]4CC[C@@]3(C)C4)c(C)n(CCN3CCOCC3)c12` (some centres not stated), in that order: 29 nM, 8 nM and 33 µM.
For `COc1cccc2c(C(=O)NC3C(C)(C)[C@@H]4CC[C@@]3(C)C4)nn(CCN3CCOCC3)c12` (some centres not stated), in that order: 2 nM, 24 nM and 30 µM.
For `COc1cccc2c(C(=O)NC3C(C)(C)[C@@H]4CC[C@@]3(C)C4)cn(CCN3CCOCC3)c12` (some centres not stated), in that order: 11 nM, 245 nM and 13 µM.
The molecule `CCCc1c(C(=O)NC2C(C)(C)[C@@H]3CC[C@@]2(C)C3)c2cccc(OC)c2n1CCN1CCOCC1` (some centres not stated) yielded an inhibition at Cannabinoid receptor 2 [6] of 6%.
In turn, `COc1cccc2c(C(=O)N(Cc3c(F)cccc3Cl)C(C)C)nn(CCN3CCOCC3)c12` registered an inhibition constant Ki on Cannabinoid receptor 2 [2] of 69 nM. Further, it took 36 µM to reach half-maximal inhibition in experiment [4] (IC50).
In the case of `COc1cccc2c(C(=O)NC(c3ccccc3)c3ccccn3)nn(CCN3CCOCC3)c12` (configuration not stated), the figures for the inhibition constant Ki at Cannabinoid receptor 2 [2] and at Cannabinoid receptor 1 were 146 nM and 162 nM, respectively. The IC50 – broadly, the midpoint of a concentration-inhibition curve – in experiment [4] worked out at 20 µM.
`CCc1c(C(=O)NC2C(C)(C)[C@@H]3CC[C@@]2(C)C3)c2cccc(OC)c2n1CCN1CCOCC1` (some centres not stated) showed a Ki at Cannabinoid receptor 2 [2] of 110 nM. In other words, the sub-micromolar range.
